Most compounds without a hit are left out; they make up all but 0.48% or so of the library.
procasp7 counter: counter-screen: procaspase-7 (human) activation; P55210; recombinant procaspase-7, Ac-DEVD-pNA absorbance 405 nm; D23A/D198A/D206A triple mutant, cannot self-cleave; scale: DMSO 0, 5 µM enzyme 100; activation, % at 8.5 µM; 0.093% of 330,000 active; AID 463210;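 active = percent activation above the screen-wide mean plus 3 SD, cut at about 25% in these data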
Target sequence (P55210 whole entry D23A/D198A/D206A): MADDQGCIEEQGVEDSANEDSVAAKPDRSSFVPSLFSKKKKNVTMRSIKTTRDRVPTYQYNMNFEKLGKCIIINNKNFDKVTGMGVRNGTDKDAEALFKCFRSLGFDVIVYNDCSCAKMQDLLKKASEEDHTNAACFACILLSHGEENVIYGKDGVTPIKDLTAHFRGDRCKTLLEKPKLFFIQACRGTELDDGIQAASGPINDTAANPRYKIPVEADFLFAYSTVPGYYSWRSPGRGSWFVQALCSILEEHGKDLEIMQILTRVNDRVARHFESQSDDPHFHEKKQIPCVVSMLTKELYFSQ
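Test system: Procaspase-7 triple mutant (PC-7 D3A). Also added: Ac-DEVD-pNA substrate, 400 µM as added. Schedule: 1 h enzyme–compound preincubation and 2 h substrate reaction, both 25 °C. Signal: p-Nitroaniline absorbance at 405 nm, read at 0 and 120 min. Control set: low DMSO alone, high DMSO plus 5 µM PC-7.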
Bfl-1 A1 inh: inhibitors of the anti-apoptotic protein A1, read as caspase activation; MEF A1-2A-BIM cells, Caspase-Glo 3/7 luminescence, 3 h; percent of clofoctol response, vehicle zero; 0.066% of 330,000 active; AID 2462; caspase activation, % (concentration not given with the values);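 active = over half of replicate activation scores above 10%, or exactly half above 10 with the replicate mean above 10; inconclusive = replicate mean below 10 yet half the replicates above 10; inactive = over half of replicates below 10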
Rce1 inhib: yeast Ras-converting enzyme inhibition; 0.27% of 290,000 active; AID 2563; yeast membranes, quenched prenylated peptide cleavage fluorescence; Q03530; calls only;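 active = fall in fluorescence gain of 50% or more versus controls, with final raw signal at or below 3038400; inconclusive = same 50% fall but final raw signal above 3038400; inactive = fall in fluorescence gain under 50%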
proCasp3 act: activators of human procaspase-3 | P42574 | activation, % at 8.5 µM | recombinant procaspase-3 D3A, Ac-DEVD-pNA absorbance 405 nm | 0.11% of 330,000 active;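 active = activation above the mean of all tested compounds plus 3 SD, cut at about 21% in these data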
Target sequence (P42574 whole entry D9A/D28A/D175A): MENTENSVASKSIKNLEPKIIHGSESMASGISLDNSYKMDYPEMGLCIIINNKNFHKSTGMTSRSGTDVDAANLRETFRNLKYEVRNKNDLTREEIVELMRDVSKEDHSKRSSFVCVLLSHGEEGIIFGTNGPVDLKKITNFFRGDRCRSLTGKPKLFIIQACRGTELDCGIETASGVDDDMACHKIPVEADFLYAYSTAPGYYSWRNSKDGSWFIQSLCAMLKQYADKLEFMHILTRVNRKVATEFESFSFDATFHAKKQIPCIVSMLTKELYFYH
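Evaluation: percent activation relative to control range; Material: Procaspase-3 D3A mutant, all three cleavage aspartates alanine; Compound: single dose, 8.5 µM nominal compound, 0.8% DMSO; Replication: one well per compound; Signal: absorbance at 405 nm, 0 and 120 min; Schedule: 1 h preincubation plus 2 h reaction at 25 °C.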
PolyA inh: inhibitors of polyadenylation in S. cerevisiae; AID 1875; S. cerevisiae SKY197-pL101 polyadenylation reporter, beta-gal luminescence; efflux-impaired pdr1/pdr3 knockout yeast; score 100 = 6 SD above DMSO; 0.02% of 300,000 active; activity score, % at 12 µM;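 active = lowest replicate activity score at least 50, where 100 means six control SD above control mean; inconclusive = lowest score under 50 but half or more replicates reach 50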;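 note: yeast exposed to compound for 9 h at 30 °C; higher score means more reporter readthrough which indicates perturbed polyadenylation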
Large screens that a line does not name were inactive.

CCN(Cc1ccccc1)C(=O)c1[nH]c2ccc(OC)cc2c1C	none (no result: procasp7 counter, Bfl-1 A1 inh, proCasp3 act)
O=C(CNS(=O)(=O)c1ccc(Br)s1)NCC1COc2ccccc2O1 (centres undefined)	none
O=c1[nH]c(Nc2ccccn2)cc2ccccc12	Rce1 inhib active
COc1ccc(-c2ccc3oc(-c4ccc(OC)cc4)c(-c4ccc(OC)cc4)c3c2)cc1	Rce1 inhib active
CC1=C/C(=N\OS(=O)(=O)c2ccccc2)C(C(C)C)=CC1=O	none (no result: Rce1 inhib, PolyA inh)
c1ccc(Cc2nn3c(Cn4nnc5ccccc54)nnc3s2)cc1	Bfl-1 A1 inh 21
Cn1cnc2c(oc3ccccc32)c1=O	none
CCOC(=O)c1sc2nc(C3CC3)cc(-c3ccc(F)cc3)c2c1N	Rce1 inhib active
Cc1cc(C(=O)NC2CC(C)(C)Cc3c2cnn3-c2cccc(F)c2)n(C)n1 (centres undefined)	none
O=C(c1ccc([N+](=O)[O-])cc1)N1CCC(Cc2ccccc2)CC1	none
COc1cc(/C=C2\SC(=S)N(NC(=O)c3cccnc3)C2=O)ccc1O	PolyA inh 86
CCOc1ccc(S(=O)(=O)Nc2cc(OC)c(OC)cc2C(=O)O)cc1	Rce1 inhib active
O=C1NC2(C=Cc3c(ccc4ccccc34)O2)Oc2ccccc21 (centres undefined)	Rce1 inhib active
COC(=O)Cc1c(C)c2ccc(OCc3nn[nH]n3)c(C)c2oc1=O	Rce1 inhib active
CCOc1ccc(NC(=O)CCSc2ccc(C)cc2)cc1	Rce1 inhib active
C/C(=N\NC(=O)COc1ccc(C)cc1[N+](=O)[O-])c1cccs1	PolyA inh 98
Cn1/c(=N/NC(=O)c2ccccc2F)sc2ccccc21	none
Cc1csc(SCC(=O)NCc2cccc(Cl)c2)n1	none
Cc1ccc(-c2cc(C)nc3nc(N)nn23)cc1	Rce1 inhib active
CCN(CC)CCNC(=O)c1[nH]c2ccc(OCc3ccccc3)cc2c1C	Rce1 inhib active
C=CCn1cc(-c2ccccc2)cc(C#N)c1=O	Rce1 inhib active
CC1(C)OC(=O)C(=Cc2ccc(-c3ccc(S(N)(=O)=O)cc3)o2)C(=O)O1	Bfl-1 A1 inh 6.1
O=c1[nH]nc(SCCS(=O)(=O)c2ccc(F)cc2)n1-c1ccc2c(c1)OCCO2	none
COc1ccccc1C1CC(c2ccc(Br)cc2)=NN1C(=O)c1cccnc1 (centres undefined)	none
Cc1cccc(N(CC(=O)NCc2ccco2)C(=O)CCC(=O)Nc2ccccn2)c1C	none
COc1cc(/C=C(/NC(=O)c2ccccc2)C(=O)N2CCOCC2)c([N+](=O)[O-])cc1OC	none
CCOC(=O)c1sc2nc(C3CC3)cc(-c3ccc(OC)cc3)c2c1N	Rce1 inhib active
COC(=O)c1sc2cnccc2c1N	Rce1 inhib active
COc1cc(-c2nc3ccccn3c2NCC2CCCO2)ccc1O (centres undefined)	Rce1 inhib active
COc1ccc(NS(=O)(=O)c2c(C)cc(C)cc2C)cc1	Rce1 inhib active
CCOC(=O)c1nc(Nc2ccccc2)c2ccccc2n1	none
CCOC(=O)c1c(S(=O)(=O)NCC(=O)NCc2cccc(C)c2)c(C)n(C)c1C	none
CCOc1ccc(N/C=C/C(=O)c2ccc(OC)c(OC)c2)cc1	none
CCOC(=O)c1nc2cc3n(c(C)c-2c1C)C(C)C(CC)=C3C (centres undefined)	Rce1 inhib active
N#CC(/C(=N/S(=O)(=O)c1cccs1)c1ccccc1)c1nc2ccccc2[nH]1 (centres undefined)	Rce1 inhib active
CCN(CC(=O)NCc1cccs1)C(=O)c1ccc(S(=O)(=O)Nc2cccc(C)c2C)cc1	none
Cc1cc(N/N=C/c2ccc(O)c(C)c2O)nc(-c2ccccc2O)n1	Rce1 inhib active
Cc1cc(C)n2c(nc3ccccc32)c1C(=O)NCc1ccccc1	Rce1 inhib active
Cn1c(CCNS(=O)(=O)c2ccccc2)nnc1SCc1cccnc1	Rce1 inhib active
O=C(OC1CCOC1=O)c1cc(-c2ccccc2)nc2ccccc12 (centres undefined)	none
CCOCCCn1c(SCC(=O)Nc2ccc(NC(C)=O)cc2)nc2ccccc2c1=O	PolyA inh inconclusive (no result: procasp7 counter, proCasp3 act)
CC1(C)c2cc(O)ccc2OC1N1CCOCC1 (centres undefined)	Bfl-1 A1 inh 9.5
O=C(c1ccco1)N1CCN(Cc2nnnn2CCc2ccccc2)CC1	none
CCc1nc(Nc2ccncc2)c2oc3ccccc3c2n1	Rce1 inhib active
C[C@@]12CCC=C[C@H]1[C@H](c1ccc(/C=C/c3ccccc3)cc1F)N(Cc1ccccc1)C2=O	Rce1 inhib active
O=C(O)CNC(=S)N(Cc1ccccc1)Cc1cccnc1	none (no result: PolyA inh)
O=C(Nc1nc2c(F)cc(F)cc2s1)C1CC1	Bfl-1 A1 inh inconclusive
COC(=O)Cn1c(N)[n+](Cc2ccccc2)c2ccccc21	none
CCC(=O)Nc1cccc(NC(=S)NC(=O)c2cccs2)c1	Rce1 inhib active
CC1COc2c(N3CCN(C)CC3)c(F)cc3c(=O)c(C(=O)O)cn1c23 (centres undefined)	Rce1 inhib active
COc1cccc(NS(=O)(=O)c2c(C)cc(C)cc2C)c1	none
O=C(NNC1=Nc2cccc3cccc1c23)c1ccc(Br)cc1	none
NS(=O)(=O)c1ccc(N/N=C/c2cn(-c3ccccc3)nc2-c2ccccc2)c([N+](=O)[O-])c1	Bfl-1 A1 inh 5.8
Cc1cc(C)n2c(nc3ccccc32)c1C(=O)NN	none
Cc1ccc(NC(=O)CSCC(=O)OCc2cc(=O)oc3cc(O)ccc23)c(C)c1	PolyA inh inconclusive
Nc1c(Cl)cc(C2=NCCn3nc4cc(C(F)(F)F)ccc4c32)cc1Cl	Rce1 inhib active
Cn1c2c(c(=O)n1-c1ccccc1)CSCC2	none

Screens (PubChem)
